For one assay, the system named is HepG2. Nature of the assay: Cytotoxicity against human HepG2 cells. Format: functional, cell-based. In outline:
(§1)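 Growth inhibition in WI-38 fibroblasts (Eagle's MEM), VA-13 (RITC 80-7) and HepG2 (D-MEM) lines, each medium with 10% FBS and 80 µg/mL kanamycin.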

Assay [1] in a line: Reversal of multidrug resistance in human AD10 cells assessed as increase in calcein accumulation at 0.25 ug/ml relative to control. Format: functional. Put shortly: (§2)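 Multidrug-resistant ovarian A2780 subline AD10, kept in RPMI-1640 with 10% FBS and 80 µg/mL kanamycin. Intracellular accumulation of the fluorescent efflux probe calcein AM measured with test compounds at 0.25, 2.5 and 25 µg/mL; verapamil as reference. Values given relative to untreated control or to verapamil; means of triplicates.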

Assay [2] is described as follows: Reversal of multidrug resistance in human AD10 cells assessed as increase in calcein accumulation at 2.5 ug/ml relative to control. Format: functional. In outline:
as §2

Assay [3] can be described thus: Reversal of multidrug resistance in human AD10 cells assessed as increase in calcein accumulation at 25 ug/ml relative to control. The format is functional. Put shortly:
as §2

The nature of assay [4]: Reversal of multidrug resistance in human AD10 cells assessed as increase in calcein accumulation at 0.25 ug/ml relative to verapamil. The format is functional. In outline: as §2
Assay [5] is described as follows: Reversal of multidrug resistance in human AD10 cells assessed as increase in calcein accumulation at 2.5 ug/ml relative to verapamil. Format: functional. In outline: as §2
The nature of assay [6]: Reversal of multidrug resistance in human AD10 cells assessed as increase in calcein accumulation at 25 ug/ml relative to verapamil. The format is functional. In outline:
as §2

The subject of assay [7] is A549. Nature of the assay: Antiinflammatory activity in human A549 cells assessed as inhibition of TNF-alpha-induced ICAM1 induction incubated for 1 hr prior to TNFalpha challenge measured after 6 hrs. The format is functional, cell-based. Put shortly: (§3)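 A549 cells grown in RPMI 1640 with 10% FBS and penicillin-streptomycin. Pretreated with serially varied compound concentrations for 1 h, then stimulated with IL-1α or TNF-α for 6 h. Cell-surface ICAM-1 detected with mouse anti-human ICAM-1 antibody plus peroxidase-conjugated goat anti-mouse IgG, read as absorbance. Expression as % of control = (sample+cytokine − no cytokine)/(cytokine − no cytokine) ×100; IC50 derived from this.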

The test system of assay [8] is A549. Kind of assay: Antiinflammatory activity in human A549 cells assessed as inhibition of IL1alpha -induced ICAM1 induction incubated for 1 hr prior to IL1alpha challenge measured after 6 hrs. The format is functional, cell-based. In outline:
as §3

For assay [9], the system named is A549. Kind of assay: Cytotoxicity against human A549 cells after 24 hrs by MTT assay. Format: functional, cell-based. The note with it: A549, 24 h. Put shortly: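 A549 cells in RPMI 1640 with 10% FBS were exposed to serial dilutions of compound for 24 h. Viability read by MTT absorbance: % = (experimental − background)/(control − background) ×100. IC50 taken from viability data.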
For orientation: Tetrazolium assays rely on reduction of a dye to a coloured formazan, in cell work by metabolically active cells.

Assay [10] is described as follows: Cytotoxicity against human WI38 cells. The format is cell-based. Particulars: WI-38. In outline:
as §1

A further assay relates to WI-38 VA13. Kind of assay: Cytotoxicity against human VA13 cells. Format: functional, cell-based. Put shortly: as §1

Where only a bound is given, the exact number is not on record here.

IC50 and Activity data for 15 molecules are collected here from ChEMBL document CHEMBL1157945, “Bioactive secolignans from Peperomia dindygulensis” (J Nat Prod, 2006).

Usually IC50 stands for the concentration that gives 50% inhibition.

As for `C=C1C(=O)OC[C@H]1C(c1cc(OC)c(O)c(OC)c1)c1cc(OC)c2c(c1)OCO2` (some centres not stated), the IC50 in the assay with HepG2 amounted to 22.3 µM; in the assay on A549 [7], 3.16 µM; in the assay on A549 [8], 4.23 µM; in the assay with A549 [9] it was 84.7 µM; in assay [10], 20.9 µM; in the assay with WI-38 VA13 it was 13.5 µM. Besides, the Activity is on record as 104% in assay [1]; 98% in [2]; 125% in assay [3]; 98% in assay [4]; 85% in assay [5]; 83% in assay [6].
For the molecule `COc1cc(C(c2cc(OC)c3c(c2)OCO3)[C@@H]2CO[C@@H](O)[C@@H]2C)cc2c1OCO2`, the 50% inhibitory concentration (IC50) in the assay on HepG2 came to 140 µM; in assay [10], 142 µM; with WI-38 VA13 it was 138 µM. The Activity is on record as 99% in [1]; 104% in assay [2]; 107% in [3]; 93% in assay [4]; 90% in [5]; 71% in assay [6].
On to `COc1cc(C(c2cc(OC)c3c(c2)OCO3)[C@@H]2COC(=O)[C@H]2C)cc(OC)c1O` (some centres not stated), for which the IC50 in the assay with HepG2 is 159 µM; in assay [10], 174 µM; in the assay with WI-38 VA13, 112 µM. The Activity is listed as 99% in [1]; 104% in assay [2]; 107% in assay [3]; 93% in [4]; 90% in assay [5]; 71% in [6].
On to `COc1cc(C(c2cc(OC)c3c(c2)OCO3)[C@@H]2COC(=O)[C@@H]2CO)cc(OC)c1OC` (some centres not stated), for which the IC50 (in the assay on HepG2; in [10]; in the assay on WI-38 VA13) was above 224 µM in each case. For the same molecule, the Activity in assay [1] is recorded as 105%; in [2], 109%; in assay [3], 125%; in [4], 98%; in [5] it was 94%; in [6], 83%.
Turning to `COc1cc(C(c2cc(OC)c(OC)c(OC)c2)[C@@H]2COC(=O)[C@H]2C)cc(O)c1OC` (some centres not stated), the IC50 was above 231 µM with HepG2; 59.9 µM with A549 [7]; 119 µM in the assay with A549 [8]; above 316 µM with A549 [9]; above 231 µM in assay [10]; above 231 µM in the assay on WI-38 VA13. In addition, the Activity in assay [1] was 101%; in assay [2], 104%; in [3], 105%; in assay [4] it was 95%; in assay [5], 90%; in assay [6], 70%.
`COc1cc(C(c2cc(OC)c(OC)c(OC)c2)[C@@H]2COC(=O)[C@H]2C)cc(OC)c1O` (some centres not stated): the concentration for half-maximal inhibition (IC50) in the assay with HepG2 is 163 µM; in the assay with A549 [7], 29 µM; in the assay on A549 [8], 44.3 µM; in the assay with A549 [9] it was above 316 µM; in assay [10] it was 184 µM; with WI-38 VA13, 151 µM. Further, the Activity is reported as 96% in [1]; 95% in assay [2]; 103% in assay [3]; 90% in assay [4]; 82% in assay [5]; 68% in assay [6].
Take `COc1cc(C(c2cc(OC)c3c(c2)OCO3)[C@@H]2COC(=O)[C@@H]2CO)cc2c1OCO2`: the IC50 was 97.8 µM with HepG2, above 316 µM in the assay with A549 [9], 12.8 µM in assay [10] and 113 µM in the assay with WI-38 VA13. In addition, the Activity in assay [1] is given as 98%; in assay [2], 95%; in assay [3], 105%; in [4], 92%; in [5], 82%; in assay [6], 70%.
`COc1ccc(CCN(C)CCCC(C#N)(c2ccc(OC)c(OC)c2)C(C)C)cc1OC` (configuration not stated): the Activity in [1] is recorded as 106%; in [2] it was 116%; in assay [3], 150%.
For the molecule `COc1cc(C(c2cc(OC)c3c(c2)OCO3)[C@@H]2COC(=O)[C@@H]2COC(C)=O)cc(OC)c1O` (single isomer, unassigned; (-)), the IC50 in the assay on HepG2 is 75.9 µM; in assay [10], 14.8 µM; in the assay on WI-38 VA13 it was 15.2 µM. Moreover, the Activity in [1] was 108%; in [2], 104%; in assay [3] it was 104%; in assay [4], 101%; in [5], 89%; in assay [6] it was 69%.
As to `COc1cccc2c1C(=O)c1c(O)c3c(c(O)c1C2=O)C[C@@](O)(C(=O)CO)C[C@@H]3O[C@H]1C[C@H](N)[C@H](O)[C@H](C)O1` (stereo in doubt) [DOXORUBICIN], the 50% inhibitory concentration (IC50) in the assay with HepG2 worked out at 2.21 µM; in [10], 1.21 µM; in the assay on WI-38 VA13, 0.699 µM.
Turning to `CC(=O)O[C@H]1C(=O)[C@@]2(C)[C@H]([C@H](OC(=O)c3ccccc3)[C@]3(O)C[C@H](OC(=O)[C@H](O)[C@@H](NC(=O)c4ccccc4)c4ccccc4)C(C)=C1C3(C)C)[C@]1(OC(C)=O)CO[C@@H]1C[C@@H]2O` [PACLITAXEL], the IC50 in [10] is 0.0468 µM; in the assay on WI-38 VA13, 0.0059 µM.
With `COc1cc(C(c2cc(OC)c3c(c2)OCO3)[C@@H]2COC(=O)[C@H]2C)cc2c1OCO2` [PEPEROMIN A], the IC50 in the assay with HepG2 is above 239 µM; in the assay with A549 [9] it was above 316 µM; in [10], above 239 µM; with WI-38 VA13 it was above 239 µM. For the same molecule, the Activity is 85% in [1]; 91% in [2]; 120% in assay [3]; 90% in assay [4]; 82% in [5]; 83% in [6].
With `COc1cc([C@@H](c2cc(OC)c3c(c2)OCO3)[C@@H]2COC(=O)[C@H]2C)cc(OC)c1OC` [PEPEROMIN B], the IC50 in the assay on HepG2 is 119 µM; in the assay with A549 [9], above 316 µM; in assay [10], 9.06 µM; in the assay with WI-38 VA13, 13.9 µM. Besides, the Activity in assay [1] is 111%; in assay [2] it was 104%; in [3], 121%; in assay [4] it was 132%; in [5] it was 107%; in assay [6], 81%.
Consider `COc1cc(C(c2cc(OC)c(OC)c(OC)c2)[C@@H]2COC(=O)[C@H]2C)cc(OC)c1OC` [PEPEROMIN C], for which the 50% inhibitory concentration (IC50) with HepG2 is 189 µM; in the assay on A549 [7], 125 µM; with A549 [8], 246 µM; with A549 [9], above 316 µM; in [10] it was 175 µM; with WI-38 VA13 it was 120 µM. Further, the Activity was 109% in assay [1]; 115% in assay [2]; 138% in [3]; 130% in assay [4]; 118% in assay [5]; 92% in assay [6].
With `C=C1C(=O)OC[C@H]1C(c1cc(OC)c2c(c1)OCO2)c1cc(OC)c2c(c1)OCO2` [PEPEROMIN E], the IC50 with HepG2 was 12.1 µM; in the assay with A549 [9], 78.9 µM; in assay [10], 1.21 µM; in the assay with WI-38 VA13 it was 1.93 µM. The Activity is listed as 102% in assay [1]; 102% in [2]; 132% in [3]; 96% in assay [4]; 88% in assay [5]; 88% in assay [6].
